Measurements of several laboratories.
Mode: inhibitor
Dihydroorotate dehydrogenase, mitochondrial, putative: Dihydroorotate dehydrogenase, mitochondrial, putative (Plasmodium vivax, UniProt A5K1N1)
HDAC6: Protein deacetylase HDAC6 (HDAC6, Homo sapiens, UniProt Q9UBN7)
KCNH2: Voltage-gated inwardly rectifying potassium channel KCNH2 (KCNH2, Homo sapiens, UniProt Q12809)

Compound | target | assay | setting | IC50 [µM]
Cc1c(C(=O)OC2CC2)nn(C)c1Cc1ccc(C(F)(F)F)nc1 | Dihydroorotate dehydrogenase, mitochondrial, putative | enzyme activity, absorbance | – | 0.016
O=C(NO)c1cccc(OS(=O)(=O)Oc2ccc(C(F)(F)F)cc2)c1 | HDAC6 | enzyme activity, fluorescence | – | 0.842
CCn1cc(C)c2c(C(O)c3ccc(Cl)c(F)c3)n(C)nc2c1=O (stereo not drawn) | Dihydroorotate dehydrogenase, mitochondrial, putative | enzyme activity, absorbance | – | 0.0098
Cc1cc(C(C)(C)C)ccc1OS(=O)(=O)Oc1cc(F)cc(C(=O)NO)c1 | HDAC6 | enzyme activity, fluorescence | – | 3.21
CCOC(=O)c1nn(C)c(Cc2ccc(C(F)(F)F)nc2)c1C | Dihydroorotate dehydrogenase, mitochondrial, putative | enzyme activity, absorbance | – | 0.088
COc1cnc2c(cc(C(=O)NCc3ccc(Cl)cc3)c(=O)n2CC(=O)N2CC(C)(F)C2)n1 | KCNH2 | ion current, patch clamp | – | 2.91
CC(C)(C)c1ccc(OS(=O)(=O)Oc2cc(F)cc(C(=O)NO)c2)cc1 | HDAC6 | enzyme activity, fluorescence | – | 2.1
Cc1cc(Nc2nccc(C)n2)cc(-c2cnc([C@@]3(O)CC[C@H](C(=O)NCCCNC(=O)CCc4ccc5n4[B-](F)(F)[N+]4=C(c6ccc[nH]6)C=CC4=C5)C(C)(C)C3)s2)c1 | Tyrosine-protein kinase SYK (SYK, Homo sapiens, UniProt P43405) | enzyme activity, radiometric | – | 0.11
Cn1nc2c(=O)n(C3CC3)cnc2c1[C@](O)(c1cnc(C(F)(F)F)c(Cl)c1)C(F)(F)F | Dihydroorotate dehydrogenase, mitochondrial, putative | enzyme activity, absorbance | – | 0.023
O=C(NO)c1cc(F)cc(OS(=O)(=O)Oc2ccccc2)c1 | HDAC6 | enzyme activity, fluorescence | – | 0.077
O=c1oc(-c2ccco2)nc2ccccc12 | Prothrombin (F2, Homo sapiens, UniProt P00734) | enzyme activity, absorbance | pH 7.4 | > 50
CC[C@@](O)(c1cnc(C(F)(F)F)c(Cl)c1)c1c2cnn(C3CC3)c(=O)c2nn1C | Dihydroorotate dehydrogenase, mitochondrial, putative | enzyme activity, absorbance | – | 0.019
COc1cccc(OS(=O)(=O)Oc2cccc(C(=O)NO)c2)c1 | HDAC6 | enzyme activity, fluorescence | – | 0.092
Cn1nc2c(=O)n(C3CC3)ncc2c1[C@](O)(c1cnc(C(F)(F)F)c(Cl)c1)C(F)(F)F | Dihydroorotate dehydrogenase, mitochondrial, putative | enzyme activity, absorbance | – | 0.017
CC1(F)CN(C(=O)Cn2c(=O)c(C(=O)NCc3ccc(Cl)cc3)cc3nc(N4CCCC4=O)cnc32)C1 | KCNH2 | ion current, patch clamp | – | > 40
COc1ccc(C[C@H]2COC(=O)[C@@H]2Cc2ccc(OCC(=O)Nc3ccc(C(=O)Nc4ccccc4N)cc3)c(OC)c2)cc1OC | HDAC6 | enzyme activity | – | > 10
CC1(F)CN(C(=O)Cn2c(=O)c(C(=O)NCc3ccc(Cl)cc3)cc3nccnc32)C1 | KCNH2 | ion current, patch clamp | – | 5.91
COc1ccc2c(C(=S)N(C)CC(=O)O)cccc2c1C(F)(F)F | Aldo-keto reductase family 1 member B10 (AKR1B10, Homo sapiens, UniProt O60218, K125R) | enzyme activity | – | 0.124
